Screening data (PubChem)
TRPC4 agonist = activators of mouse TRPC4 channel. Q9QUQ5. HEK293 TRPC4beta/mu-opioid, Fluo4 calcium fluorescence; stronger effect = higher value. B-score at 10 µM. 310,000 compounds, 0.49% hits;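 active = B-score above 5 SD of library B-scores, and initial fluorescence ratio not above library mean plus 5 SD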;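 also: positive B-score marks a calcium rise read as TRPC4 activation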
Target sequence (Q9QUQ5 whole entry, looked up): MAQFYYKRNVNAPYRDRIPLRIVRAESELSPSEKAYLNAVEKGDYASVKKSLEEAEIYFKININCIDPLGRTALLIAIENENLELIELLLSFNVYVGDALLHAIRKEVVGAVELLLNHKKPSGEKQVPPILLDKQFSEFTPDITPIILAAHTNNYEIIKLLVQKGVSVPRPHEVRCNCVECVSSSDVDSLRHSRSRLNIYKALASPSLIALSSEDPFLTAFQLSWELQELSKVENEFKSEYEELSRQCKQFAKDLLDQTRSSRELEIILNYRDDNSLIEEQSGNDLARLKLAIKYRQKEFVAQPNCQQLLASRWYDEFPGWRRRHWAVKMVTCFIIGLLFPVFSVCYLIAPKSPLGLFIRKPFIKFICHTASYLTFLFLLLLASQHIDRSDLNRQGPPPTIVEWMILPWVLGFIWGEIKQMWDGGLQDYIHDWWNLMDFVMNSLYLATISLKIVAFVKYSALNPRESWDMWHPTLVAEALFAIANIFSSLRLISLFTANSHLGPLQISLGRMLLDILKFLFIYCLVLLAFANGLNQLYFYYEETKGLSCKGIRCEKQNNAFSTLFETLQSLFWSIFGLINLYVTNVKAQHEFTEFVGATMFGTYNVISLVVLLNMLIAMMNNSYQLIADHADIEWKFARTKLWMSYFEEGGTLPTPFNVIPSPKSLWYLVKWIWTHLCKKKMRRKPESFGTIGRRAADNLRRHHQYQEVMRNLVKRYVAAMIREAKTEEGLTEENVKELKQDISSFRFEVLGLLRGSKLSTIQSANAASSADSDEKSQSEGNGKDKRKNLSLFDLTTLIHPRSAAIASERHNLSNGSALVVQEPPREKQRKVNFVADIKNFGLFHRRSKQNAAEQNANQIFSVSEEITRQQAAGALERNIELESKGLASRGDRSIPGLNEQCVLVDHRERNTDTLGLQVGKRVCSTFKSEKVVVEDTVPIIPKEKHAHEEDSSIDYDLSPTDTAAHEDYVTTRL
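Assay system: HEK293 cells stably co-expressing mouse TRPC4beta and mu-opioid receptor / Timing: Fluo4 dye loading 45 min at room temperature, 110 s recording / Signal: Fluo4 calcium-sensitive dye fluorescence, kinetic, 1 Hz baseline / Read-out: integrated baseline-normalised fluorescence ratio, converted to per-well B score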
TRPC4 PAM = allosteric potentiators of mouse TRPC4 channel | 310,000 compounds, 0.42% hits | HEK293 TRPC4beta/mu-opioid, DAMGO EC20, Fluo-4 Ca2+ flux; stronger effect = higher value | B-score at 10 µM;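 active = B-score of calcium response area above 5 SD of library B-scores, with initial fluorescence ratio within 5 SD of library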;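 also: B-score of integrated fluorescence ratio over time as area under calcium response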
TRPC6 activator = activators of mouse TRPC6 channel | Q61143 | 310,000 compounds, 0.13% hits | HEK293-TRPC6 membrane potential dye fluorescence; stronger effect = higher value | B-score at 10 µM;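 active = B-score of the integrated fluorescence ratio above library mean plus 3 SD, and starting fluorescence ratio within library mean plus 5 SD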;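 also: higher score means more depolarization so channel activation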
DNA FID counter = counter-screen for HCV NS3 helicase inhibitors: DNA intercalator displacement. DNA fluorescent intercalator displacement, fluorescence. inhibition, % at 7.9 µM. 290,000 compounds, 0.17% hits; in the data active = inhibition above about 37%;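 also: 0% = vehicle and 100% = reference compound; higher means more ethidium bromide displaced from hairpin DNA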
TRPC6 inhibitor = inhibitors of mouse TRPC6 channel; Q61143; HEK293-TRPC6, membrane potential dye, ACh-evoked depolarization; stronger effect = lower value; B-score at 10 µM; 310,000 compounds, 1.1% hits; AID 2553;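 active = B-score under library mean minus 3 SD, initial fluorescence not abnormally high, positive integrated signal ratio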;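 also: B-score derived from integrated fluorescence ratio over the kinetic read; more negative B-score means stronger inhibition of depolarization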
TRPC4 block = blocks the mouse TRPC4 cation channel. Q9QUQ5. HEK293 TRPC4beta/mu-opioid, DAMGO-evoked Fluo4 calcium flux; stronger effect = lower value. B-score at 10 µM. 300,000 compounds, 0.39% hits;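 active = B-score over 3 SD under the library average, no early fluorescence shift, positive overall ratio signal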
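Signal: kinetic Fluo4 fluorescence imaging of calcium influx. Material: stable TRPC4beta/mu-opioid receptor HEK293 cells. Probe or stimulus: DAMGO in two steps, submaximal then maximal.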
TRPC4 sel inh 2 = mouse TRPC4 off-target activity of TRPC6 inhibitors, second screen; shares compounds with TRPC6 inhibitor; HEK293 TRPC4/MOR, membrane potential dye fluorescence; channel activated by saturating DAMGO dose; inhibition, % at 10 µM; 920 compounds, 42% hits; AID 2776;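 active = compounds whose fluorescence signal differed from control wells by over 3 SD, either direction, in both duplicate plates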
TRPC4 spec = selectivity of TRPC6 inhibitors: effect on mouse TRPC4 | HEK293 TRPC4/mu-opioid, membrane potential fluorescence | shares compounds with TRPC6 inhibitor | 920 compounds, 61% hits | activity change, negative = inhibition, % at 10 µM | AID 2777;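 active = rise or fall in signal beyond 3 SD of buffer-only wells in both replicate plates, either sign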;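 also: integrated kinetic ratio of fluorescence range over baseline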
HEK293 MPD ctr 2-1 = parental HEK293 nonspecific activity of TRPC6 inhibitors, second screen | shares compounds with TRPC6 inhibitor | 920 compounds, 31% hits | signal change vs control, % at 10 µM | parental HEK293 membrane potential dye fluorescence; maximal acetylcholine challenge after compound addition | AID 2779;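 active = membrane potential signal moving either way by over 3 SD of the maximum-effect control, in both duplicate plates, meaning non-specific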
HEK293 MPD ctr-1 = checks TRPC6 inhibitor effects in parental HEK293 cells; membrane potential signal change, % at 10 µM; parental HEK293 membrane potential dye fluorescence; 920 compounds, 60% hits; shares compounds with TRPC6 inhibitor; AID 2780;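 active = membrane potential signal shifting up or down by more than 3 SD of buffer-only wells, on both duplicate plates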
HEK293 MPD ctr-2 = counter-screen for TRPC6 modulators: effect in parental HEK293 cells; shares compounds with TRPC6 inhibitor; membrane potential dye fluorescence; membrane potential signal change, % at 10 µM; 2,400 compounds, 51% hits;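 active = membrane potential signal moves up or down beyond 5 SD from buffer-only wells, on both duplicate plates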
HEK293 MPD ctr 2-2 = second check of TRPC6 modulator effects in parental HEK293 cells | shares compounds with TRPC6 inhibitor | membrane potential dye fluorescence; after compound, maximal acetylcholine stimulation | inhibition, % at 10 µM | 2,400 compounds, 14% hits;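 active = membrane potential signal drops by more than 5 SD from the mean control signal, in both duplicate plates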;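 also: plate controls were acetylcholine ECmax control wells for no effect and buffer only wells for full effect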
TRPC4 ctr mod = tests whether TRPC6 modulators also affect mouse TRPC4; shares compounds with TRPC6 inhibitor; HEK293 TRPC4/mu-opioid, membrane potential fluorescence; percent change from control (negative = decrease, positive = increase), % at 10 µM; 2,400 compounds, 69% hits;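 active = membrane potential signal moved up or down beyond 5 SD of buffer control wells, in both duplicate plates, actives on both sides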;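 also: plate controls were assay buffer wells for no effect and DAMGO maximal-effect wells for full effect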
TRPC4 ctr inh 2 = second selectivity test of TRPC6 modulators against mouse TRPC4; HEK293 TRPC4/mu-opioid, membrane potential dye fluorescence; stimulated with maximal-effect DAMGO; 2,400 compounds, 55% hits; inhibition, % at 10 µM; shares compounds with TRPC6 inhibitor;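 active = drop in membrane potential signal beyond 5 SD of the control wells in both duplicate plates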;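 also: TRPC4 counter screen for TRPC6 hits run under conditions tuned for TRPC6 not TRPC4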
TRPC6 inh conf = mouse TRPC6 inhibitor confirmation; shares compounds with TRPC6 inhibitor; HEK293-TRPC6, membrane potential dye, ACh-evoked depolarization; inhibition, % at 10 µM; 3,300 compounds, 43% hits;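 active = fluorescence ratio falls more than 5 SD below the full-stimulation control mean, in both duplicate runs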;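 also: integrated fluorescence ratio of peak minus minimum over baseline after agonist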
TRPC6 act conf = mouse TRPC6 activator confirmation. shares compounds with TRPC6 inhibitor. HEK293-TRPC6 membrane potential dye fluorescence, FDSS. activation, % at 10 µM. 2,800 compounds, 11% hits;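 active = ratio signal rise beyond 5 SD above unstimulated control wells' mean, seen in both duplicate runs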;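 also: plate controls were buffer EC0 wells for no effect and acetylcholine ECmax response for full effect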
Starred values were filed as active, the others as inactive; i = inactive; . = not tested or not shown. A selection: hits, their analogues and other compounds. The true share with any hit is near 2.3%.

SMILES | TRPC4 agonist | TRPC4 PAM | TRPC6 activator | DNA FID counter | TRPC6 inhibitor | TRPC4 block | HEK293 MPD ctr-2 | HEK293 MPD ctr 2-2 | TRPC4 ctr mod | TRPC4 ctr inh 2 | TRPC6 inh conf | TRPC6 act conf | others
COc1ccccc1CNC(=O)c1cc(S(=O)(=O)N2CCOCC2)cn1C | i | i | i | -13 | i | i | . | . | . | . | . | .
CCCC(CCC(=O)NC1CCCCC1)C(=O)O (configuration not stated) | i | i | i | 3 | i | i | . | . | . | . | . | .
Cc1cc(NCCCn2ccnc2)n2nc(-c3ccc(F)cc3)cc2n1 | i | i | i | 15 | -10* | i | -300%* | 92%* | -54%* | 62%* | 72%* | i
Cc1ccc(O)c([C@H](CCN(C(C)C)C(C)C)c2ccccc2)c1 | i | i | i | 13 | -6.2* | i | 174%* | 96%* | 33%* | 41%* | 87%* | .
O=C(Cn1c(-c2ccccc2)c[n+]2ccsc12)c1ccc(Br)cc1 | 86* | i | i | 7 | -5.6* | i | -122%* | i | 60%* | 97%* | i | i
C=CCNS(=O)(=O)c1cc2c3c(c1)CCN3C(=O)CC2 | i | i | i | -4 | i | i | . | . | . | . | . | .
CCCCNC(=O)c1cc2c(=O)n3cccc(C)c3nc2n(Cc2ccncc2)c1=N | i | i | i | -2 | -6.7* | i | . | . | . | . | i | i | TRPC4 sel inh 2=i;TRPC4 spec=-20%*;HEK293 MPD ctr 2-1=i;HEK293 MPD ctr-1=-341%*
CCn1c(C)nc2cc(C(=O)N/N=C/c3cccc(O)c3O)ccc21 | i | 77* | i | -13 | i | i | . | . | . | . | . | .
O=C(c1ccccc1)c1ccc(OCC(O)CNCc2ccc(F)cc2)cc1 (configuration not stated) | i | i | i | 19 | i | i | . | . | . | . | . | .
COP(=O)(OC)c1nc(-c2cccc3ccccc23)oc1N1CCCCC1 | i | i | i | -28 | i | i | . | . | . | . | . | .
CCOC(=O)c1c(CSc2ccc(C)cc2)n(C)c2cc(Br)c(O)c(CN(C)C)c12 | i | i | i | 1 | -5.9* | i | i | i | i | 64%* | 47%* | i
CCOc1ccc(NS(=O)(=O)c2ccc(C(=O)NCCN3CCOCC3)cc2)cc1 | i | i | i | . | i | i | . | . | . | . | . | .
Clc1ccc(C2NCCc3sccc32)cc1 (configuration not stated) | i | i | i | 4 | -5.9* | i | i | i | 15%* | 71%* | i | i
COc1ccc(C)c2sc(N(CCCN(C)C)C(=O)c3ccc(S(=O)(=O)N4CCc5ccccc5C4)cc3)nc12 | i | i | i | . | i | i | . | . | . | . | . | .
CN(C)CCCN(C(=O)c1ccc2c(c1)OCCO2)c1nc2cc3c(cc2s1)OCO3 | i | i | i | 36 | -5.7* | i | i | i | -18%* | 80%* | 78%* | i
COc1ccc(C2Nc3cccc4cccc(c34)N2)cc1 | i | i | i | 3 | -5* | i | i | i | -16%* | 45%* | i | i
Cc1ccc(Cl)cc1N1CCN(C(=O)C2(S(=O)(=O)c3ccc(Cl)cc3)CC2)CC1 | i | i | i | -14 | i | i | . | . | . | . | . | .
COc1ccccc1OCCn1ccnc1 | i | i | i | 7 | i | i | . | . | . | . | . | .
Fc1ccc(NC(=S)NC2CC3CCCC(C2)N3Cc2cccs2)cc1 (configuration not stated) | i | i | i | 16 | i | i | . | . | . | . | . | .
Oc1c(/C=N/c2ccccn2)sc2ccccc12 | i | i | i | -14 | -9.1* | i | 170%* | i | 30%* | i | i | .
COc1ccc(-c2nnc(N(C)C(=O)c3cccnc3)s2)cc1 | i | i | i | -5 | -5.2* | i | i | i | i | i | i | i
COc1ccc(-c2n[nH]c(C)c2-c2cc(OC)ccc2O)cc1 | i | i | i | -13 | -6* | i | i | i | i | i | i | i
CN(C)CCN(C(=O)c1cccs1)c1nc2cc3c(cc2s1)OCCO3 | i | i | i | 6 | -8* | i | . | . | . | . | 96%* | i | TRPC4 sel inh 2=44%*;TRPC4 spec=-18%*;HEK293 MPD ctr 2-1=i;HEK293 MPD ctr-1=-230%*
N#Cc1ccccc1CN1C(=O)c2ccccc2S1(=O)=O | i | i | i | -4 | i | i | . | . | . | . | . | .
CC(=O)c1sc2nc(C)c3c(c2c1N)CCCC3 | i | i | i | -7 | i | i | . | . | . | . | . | .
CCC(=O)C1CCCN(C(=O)c2ccc(OC)c(OC3CCN(C(C)=O)CC3)c2)C1 (configuration not stated) | i | i | i | -28 | i | i | . | . | . | . | . | .
